Active and inactive are the calls of the source.
What was measured:
[1] = biological target: Alpha-glucosidase MAL12 (Saccharomyces cerevisiae S288c) (UniProt P53341); assay: Inhibition of yeast alpha-glucosidase MAL12 assessed as inhibition of p-nitrophenol release at 500 uM by spectrophotometry relative to control
How it was run: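 Baker's yeast maltase, with p-nitrophenyl-α-D-glucopyranoside as substrate. Released p-nitrophenol was read at 405 nm. Compounds were screened at a fixed 500 μM, and activity was expressed as percent inhibition relative to a no-inhibitor control assay. Acarbose served as comparator.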

Alpha-glucosidase MAL12 = Alpha-glucosidase MAL12 (Saccharomyces cerevisiae S288c, UniProt P53341); assay: Inhibition of yeast alpha-glucosidase MAL12 assessed as inhibition of p-nitrophenol release by spectrophotometry
Alpha-glucosidase MAL12, sequence (P53341 whole entry): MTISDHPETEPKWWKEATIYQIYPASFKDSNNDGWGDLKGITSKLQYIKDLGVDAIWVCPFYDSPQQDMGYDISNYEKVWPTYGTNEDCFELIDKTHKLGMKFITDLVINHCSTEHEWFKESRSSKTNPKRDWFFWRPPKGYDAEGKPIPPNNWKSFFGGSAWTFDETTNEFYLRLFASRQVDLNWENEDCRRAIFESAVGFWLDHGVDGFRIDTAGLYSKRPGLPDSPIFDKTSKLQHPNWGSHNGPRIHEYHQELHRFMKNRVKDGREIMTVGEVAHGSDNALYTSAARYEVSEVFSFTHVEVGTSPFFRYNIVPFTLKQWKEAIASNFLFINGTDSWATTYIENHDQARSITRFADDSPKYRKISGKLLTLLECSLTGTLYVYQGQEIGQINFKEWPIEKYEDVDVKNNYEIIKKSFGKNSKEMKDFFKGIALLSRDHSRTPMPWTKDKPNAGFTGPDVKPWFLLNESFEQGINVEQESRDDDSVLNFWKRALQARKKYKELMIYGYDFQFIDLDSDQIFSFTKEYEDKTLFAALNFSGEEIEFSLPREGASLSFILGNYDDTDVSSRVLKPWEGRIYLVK
How it was run: (§1)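 Yeast maltase activity was followed by p-nitrophenol release from p-nitrophenyl-α-D-glucopyranoside at 405 nm. IC50 was defined as the concentration giving 50% inhibition under assay conditions. Acarbose was tested in the same assay, and the ratio was taken as acarbose IC50 over compound IC50.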

[2] = biological target: Alpha-glucosidase MAL12 (Saccharomyces cerevisiae S288c) (UniProt P53341); assay: Ratio of acarbose IC50 to compound IC50 for yeast alpha-glucosidase MAL12; how it was run: as §1
Rattus norvegicus [3] = assay: Hypoglycemic activity in maltose-fed Wistar rat assessed as reduction in postprandial blood glucose level at 50 mg/kg, po administered 5 mins before maltose challenge measured after 30 mins of maltose infusion
Rattus norvegicus [4] = assay: Hypoglycemic activity in maltose-fed Wistar rat assessed as reduction in postprandial blood glucose level at 50 mg/kg, po administered 5 mins before maltose challenge measured after 60 mins of maltose infusion

Alpha-glucosidase MAL12 (Saccharomyces cerevisiae S288c), sequence (P53341 whole entry, the tested form may be a part): as the sequence (P53341 whole entry) above

**Q.** For `CO[C@@H]1O[C@H](Cn2cc(CO)nn2)[C@H]2OC(C)(C)O[C@@H]12`, which inhibition [1] is on record?
**A.** 46.5%

**Q.** With `CCOC(=O)c1cn(C[C@H]2O[C@@H](OC)[C@@H]3OC(C)(C)O[C@@H]32)nn1` as the compound, how does the inhibition [1] read?
**A.** 98%

**Q.** What about the IC50 (Alpha-glucosidase MAL12) of the same compound?
**A.** 15.1 µM

**Q.** For `CC1(C)O[C@H]2O[C@H](Cn3cc(C4=CCCCC4)nn3)[C@H](O)[C@H]2O1`, which inhibition [1] is on record?
**A.** 33.3%

**Q.** How did the inhibition [1] turn out when `CCCc1cn(C[C@H]2O[C@@H](OC)[C@@H]3OC(C)(C)O[C@@H]32)nn1` was run?
**A.** 44.9%

**Q.** How did the inhibition [1] turn out when `CC1(C)O[C@H]2O[C@H](Cn3cc(-c4ccccc4)nn3)[C@H](O)[C@H]2O1` was run?
**A.** 87.9%

**Q.** Which results are given for `CO[C@@H]1O[C@H](Cn2cc(C3=CCCCC3)nn2)[C@H]2OC(C)(C)O[C@@H]12`?
**A.** inhibition [1]: 98.1%; IC50 (Alpha-glucosidase MAL12): 3.8 µM; Ratio IC50 [2]: 25

**Q.** How did the inhibition [1] turn out when `CC1(C)O[C@H]2O[C@H]([C@H]3COC(C)(C)O3)[C@@H](n3cc(-c4ccccc4)nn3)[C@H]2O1` was run?
**A.** 73.1%

**Q.** With `CO[C@@H]1O[C@H](Cn2cc(CCCCl)nn2)[C@H]2OC(C)(C)O[C@@H]12` as the compound, how does the inhibition [1] read?
**A.** 99.5%

**Q.** `CC1(C)O[C@H]2O[C@H](Cn3cc(CO)nn3)[C@H](O)[C@H]2O1` was tested. Which inhibition [1] did it give?
**A.** 68.8%

**Q.** Which results are given for `CO[C@@H]1O[C@H](Cn2cc(-c3ccccc3)nn2)[C@H]2OC(C)(C)O[C@@H]12`?
**A.** inhibition [1]: 94.4%; IC50 (Alpha-glucosidase MAL12): 14.9 µM; Activity (Rattus norvegicus [3]): Active; Activity (Rattus norvegicus [4]): Active

**Q.** `CO[C@@H]1O[C@H](Cn2cc(C3(O)CCCCC3)nn2)[C@H]2OC(C)(C)O[C@@H]12` was tested. Which inhibition [1] did it give?
**A.** 98.5%

**Q.** What about the IC50 (Alpha-glucosidase MAL12) of the same compound?
**A.** 5.2 µM

**Q.** And the Ratio IC50 [2]?
**A.** 20

**Q.** `CO[C@@H]1O[C@H](Cn2cc(COc3ccccc3)nn2)[C@H]2OC(C)(C)O[C@@H]12` was tested. Which inhibition [1] did it give?
**A.** 98.4%

**Q.** What about the IC50 (Alpha-glucosidase MAL12) of the same compound?
**A.** 5.7 µM

**Q.** What about the Ratio IC50 [2] of the same compound?
**A.** 20

**Q.** What about the Activity (Rattus norvegicus [3]) of the same compound?
**A.** Active

**Q.** What about the Activity (Rattus norvegicus [4]) of the same compound?
**A.** Active

**Q.** With `C[C@H]1O[C@H](O[C@H]2[C@H](O)[C@@H](O)[C@@H](O[C@H]3[C@H](O)[C@@H](O)C(O)O[C@@H]3CO)O[C@@H]2CO)[C@H](O)[C@@H](O)[C@@H]1N[C@H]1C=C(CO)[C@@H](O)[C@H](O)[C@H]1O` (some centres not stated) as the compound, how does the inhibition [1] read?
**A.** 48.1%

**Q.** And the Activity (Rattus norvegicus [3])?
**A.** Active

**Q.** What about the Activity (Rattus norvegicus [4]) of the same compound?
**A.** Active

**Q.** How did the inhibition [1] turn out when `CCC(C)(O)c1cn(C[C@H]2O[C@@H](OC)[C@@H]3OC(C)(C)O[C@@H]32)nn1` (some centres not stated) was run?
**A.** 41.1%

**Q.** With `CO[C@@H]1O[C@H](Cn2cc(COC3CCCCO3)nn2)[C@H]2OC(C)(C)O[C@@H]12` (some centres not stated) as the compound, how does the inhibition [1] read?
**A.** 79.5%

**Q.** What about the IC50 (Alpha-glucosidase MAL12) of the same compound?
**A.** 24.7 µM

**Q.** With `CC1(C)O[C@H]2[C@@H](O1)[C@@H](Cn1cc(-c3ccccc3)nn1)O[C@@H]1OC(C)(C)O[C@@H]12` as the compound, how does the inhibition [1] read?
**A.** 99.4%

**Q.** How did the inhibition [1] turn out when `CO[C@@H]1O[C@H](Cn2cc(C(C)(C)O)nn2)[C@H]2OC(C)(C)O[C@@H]12` was run?
**A.** 60.2%
